# Screening results from PubChem BioAssay.
# SENP6 inh: SENP6 protease inhibitors, primary screen, biochemical, luminescence, uHTS; Sentrin-specific protease 6 (Homo sapiens), Q9GZR1; Recombinant SENP6 catalytic domain, aminoluciferin luminescence; inhibition, % at 10 µM; 330,000 compounds, 1.8% hits; AID 2599, 2010;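 active = inhibition above about 50% at the single tested dose, limit read from the data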
# SENP7 inh: SENP7 protease inhibitors, primary screen, biochemical, luminescence, uHTS | inhibition, % at 5 µM | 330,000 compounds, 1.5% hits | Sentrin-specific protease 7 (Homo sapiens), Q9BQF6 | recombinant SENP7, Z-RLRGG-aminoluciferin luminescence, 40 min;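 active = inhibition above about 50% at the single test dose, limit read from the data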
# Target sequence (Q9BQF6 706-1050 limits assumed): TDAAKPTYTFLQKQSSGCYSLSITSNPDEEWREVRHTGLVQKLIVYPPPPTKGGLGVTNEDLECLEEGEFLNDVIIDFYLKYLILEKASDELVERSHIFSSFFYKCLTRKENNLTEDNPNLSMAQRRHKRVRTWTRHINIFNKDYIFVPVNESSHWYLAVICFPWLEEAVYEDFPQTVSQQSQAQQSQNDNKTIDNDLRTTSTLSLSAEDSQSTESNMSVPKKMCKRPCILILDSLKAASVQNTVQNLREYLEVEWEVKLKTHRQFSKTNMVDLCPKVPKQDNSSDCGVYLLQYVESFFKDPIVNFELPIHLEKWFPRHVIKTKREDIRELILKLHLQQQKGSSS
# SENP8 block-1: SENP8 protease inhibitors, primary screen, biochemical, luminescence; purified SENP8, Z-RLRGG-aminoluciferin cleavage; Sentrin-specific protease 8 (Homo sapiens), Q96LD8; 330,000 compounds, 1.2% hits; AID 2540, 2010; inhibition, % at 10 µM; in the data active = inhibition above about 50%
# SENP1 inh: human SENP1 catalytic domain inhibitors, primary screen, biochemical, FRET, uHTS; Sentrin-specific protease 1 (Homo sapiens), Q9P0U3; recombinant SENP1 catalytic domain, CyPet-SUMO1-YPet FRET cleavage; inhibition, % at 10 µM; 360,000 compounds, 0.21% hits;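 active = inhibition at least 30% at 10 µM, raw YFP signal under a set limit, fluorescence ratio 0.5 to 1.5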
# Target sequence (Q9P0U3 419-644 limits assumed): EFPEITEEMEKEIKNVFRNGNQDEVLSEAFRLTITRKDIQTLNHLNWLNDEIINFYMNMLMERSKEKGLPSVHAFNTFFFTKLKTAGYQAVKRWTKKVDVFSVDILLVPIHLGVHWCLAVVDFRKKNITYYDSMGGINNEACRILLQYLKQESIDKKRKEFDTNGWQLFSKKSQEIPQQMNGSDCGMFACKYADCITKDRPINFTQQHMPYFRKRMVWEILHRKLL
#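 system = hSENP1 catalytic domain, recombinant | reagent = SFCypet-SUMO1-SFYpet substrate at 25 nM | doses = one dose per compound, 10 µM, 0.5% DMSO | incubation = enzyme reaction for 50 min at room temperature, dark | measured by = FRET, CFP and YFP emission | controls = no-enzyme low, enzyme-DMSO high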
# SENP8 block-2: human SENP8 protease inhibitors, primary screen, biochemical, fluorescence, Nedd8 protein substrate, uHTS | inhibition, % at 20 µM | Sentrin-specific protease 8 (Homo sapiens), Q96LD8 | 360,000 compounds, 0.64% hits | recombinant SENP8; in the data active = inhibition mostly above about 40%, no sharp cut-off; inactive = mostly below about 27%
# SENP1 inh conf: human SENP1 catalytic domain inhibitors, confirmation, biochemical, FRET endpoint, single concentration. shares compounds with SENP1 inh. recombinant SENP1, CyPet-SUMO1-YPet FRET cleavage. inhibition, % at 10 µM. 520 compounds, 34% hits. AID 651678, 2012; in the data active = inhibition mostly above about 35%, no sharp cut-off; inactive = mostly below about 32%
# SENP1 kin conf: human SENP1 catalytic domain inhibitors, confirmation, biochemical, kinetic FRET, single concentration | inhibition, % at 10 µM | 520 compounds, 26% hits | recombinant SENP1, CyPet-SUMO1-YPet FRET kinetic cleavage | shares compounds with SENP1 inh; in the data active = inhibition mostly above about 32%, no sharp cut-off; inactive = mostly below about 29%
# A number is an active result; . = inactive; / = not tested or not shown. Shown are actives, neighbours in structure and some others; about 2.5% of the full set was active somewhere.
SMILES,SENP6 inh,SENP7 inh,SENP8 block-1,SENP1 inh,SENP8 block-2,SENP1 inh conf,SENP1 kin conf
O=c1[nH]c2cc3ccccc3cc2nc1-c1nnnn1C1CCCC1,/,/,/,70,.,125,78
CC1=C(C(=O)N2CCCCCC2)CC(CC(=O)NC2CC2)C(=O)N1Cc1ccccc1 (stereo not given),/,/,/,.,.,/,/
CCOC(=O)C1(C)C=C(Nc2ccc(OC)cc2)C(=O)N1c1ccc(OC)cc1 (stereo not given),.,.,.,.,.,/,/
O=C1NC(=Nc2ccccc2)S/C1=C\c1ccccc1,.,.,.,.,.,/,/
Fc1ccc(-c2cnn3c(-c4cccs4)ccnc23)cc1,/,/,/,56,.,.,.
O=c1[nH][nH]c2c1[C@H](CCc1cccc(Cl)c1)O[C@H](CCc1ccccc1)C2,/,/,/,.,.,/,/
Cc1ccc(-c2nc3ncccn3c2Nc2ccc3c(c2)OCO3)o1,.,.,.,43,.,.,.
O=C(CSc1n[nH]c(=O)n1C1CC1)Nc1ccc(F)c(Cl)c1,.,.,.,44.0,.,.,.
Cc1ccccc1C(=O)N1CCC(C(=O)NN2C(=O)NC3(CCC(C)CC3)C2=O)CC1 (stereo not given),.,.,.,.,.,/,/
COC(=O)[C@]1(Cc2ccccc2)N[C@H](c2ccc(-c3cc(C(C)=O)cs3)cc2)[C@@H]2C(=O)N(C)C(=O)[C@@H]21,.,.,.,.,.,/,/
C=CS(=O)(=O)c1c2cc(OC)ccc2nc2ccc(OC)cc12,/,/,/,.,.,/,/
Cn1c(CNC(=O)c2ccc3c(c2)OCO3)nnc1SCC(=O)Nc1ccc(F)cc1F,.,.,.,.,.,/,/
Cc1ccccc1NC(=O)c1cccc(C(=O)Nc2ccccc2C)n1,.,.,.,37.6,.,.,.
O=C1NC(=S)N/C1=C/c1cccc([N+](=O)[O-])c1O,.,.,.,40.3,.,.,.
N#CC1=C(N)Oc2cc(Nc3ccccc3)ccc2C1c1ccncc1 (stereo not given),.,.,.,77,.,31,.
COc1cccc(CNC(=O)[C@@H]2CCCN2)c1,/,/,/,.,.,/,/
COc1ccc(N/N=C(/C)c2cnnc(-c3ccccc3)n2)cc1,.,.,.,65.9,.,.,.
CC1=Nc2ccccc2N=C(N)C1c1ccccc1 (stereo not given),.,.,.,36,.,.,.
CC(=O)NC(c1cccc(F)c1)c1nc(-c2ccc(N(C)C)cc2)cs1 (stereo not given),/,/,/,.,.,/,/
CC(=O)c1cc2c(cc1NC(=O)CSc1ncccn1)OCO2,/,/,/,.,.,/,/
COc1ccc2oc(=O)c(/C(N)=N/NC(=O)c3ccncc3)cc2c1,.,.,.,36.6,.,.,.
COc1ccc(C(=O)C(C)[n+]2ccc(C)c3ccccc32)cc1[N+](=O)[O-] (stereo not given),.,.,.,78,.,.,.
CC(C)C(=O)Nc1nnc(COc2ccc(Cl)cc2)s1,.,.,.,46,.,.,.
CCOc1ccc2nc(NC(=O)Nc3ccccc3)sc2c1,.,.,.,.,.,/,/
CCOC(=O)C1CCCN(C2=NC(=O)/C(=C/c3ccc(O)c(OC)c3)S2)C1 (stereo not given),.,.,.,69,.,110,66
SMILES,SENP6 inh,SENP7 inh,SENP8 block-1,SENP1 inh,SENP8 block-2,SENP1 inh conf,SENP1 kin conf
Cc1cc(C)n(-c2ccc(S(=O)(=O)N3CCOCC3)cc2[N+](=O)[O-])n1,.,.,.,.,.,/,/
Nc1ccc2c(c1)C(=O)N(CC1CCCO1)C2=O (stereo not given),.,.,.,62,.,65,48
CCc1nnc(NC(=O)CSc2nc3ccc(OC)cc3[nH]2)s1,.,.,.,.,.,/,/
Cc1ccc2c(c1)C(c1ccccc1)N(C(=O)c1ccc(Br)cc1)CC(=O)N2 (stereo not given),/,/,/,.,.,/,/
Cc1cc(C)c2cc(C#N)c(SCC(=O)NCc3ccco3)nc2c1,.,.,.,40.6,.,.,.
NC(=S)c1cc2cc(Br)ccc2oc1=O,.,.,.,45,.,67,51
COc1cc(SC)ccc1C(=O)Nc1ccncc1,.,.,.,.,.,/,/
CCOC(=O)c1cc2c(nc1N)CCCC2,.,.,.,.,.,/,/
CCC(=Nc1ccc(N)cc1)C1=C(O)C(C(=O)OC)C(C)(C)CC1=O (stereo not given),.,.,.,54,70,.,.
CC(C)c1ccc(C2NC(=O)CCC2[N+](=O)[O-])cc1 (stereo not given),.,.,.,.,.,/,/
Cc1cc(C)cc(C(=O)N2CCC3(CC2)NCCc2[nH]cnc23)c1,.,.,.,.,.,/,/
O=C(NCc1ccccc1)C1c2ccccc2OCC(=O)N1Cc1ccccc1 (stereo not given),/,/,/,.,.,/,/
Cc1nc2ccc(NS(=O)(=O)c3ccccc3F)cc2s1,.,.,.,55,.,.,38
CCCCCNC(=O)C1C(=O)Nc2ccccc2C(=O)N1c1ccc(OC)cc1 (stereo not given),/,/,/,.,.,/,/
CC1CN(Cc2ccccc2)c2ccccc2NC1=S (stereo not given),.,.,.,.,.,/,/
Nc1ccccc1C=C1Cc2ccccc2C1=O,/,/,/,56,.,.,.
CCCCCN(C(=O)CCC(=O)OCCOc1cccc(C)c1)c1c(N)n(CCCC)c(=O)[nH]c1=O,.,.,.,.,.,/,/
CC1(C)CC(=O)C=C(c2ccc(-c3ccc4[nH]ccc4c3)cc2)C1=O,/,/,/,29,.,.,.
COc1cccc(CN(C(=O)/C=C/c2ccco2)C2CCS(=O)(=O)C2)c1 (stereo not given),.,.,.,.,.,/,/
COc1cc(/C=C2\SC(=S)N(CC(=O)O)C2=O)ccc1OC(=O)c1ccco1,.,.,.,39,.,83,63
COc1ccc(S(=O)(=O)Nc2ccccc2N2CCOCC2)cc1[N+](=O)[O-],.,.,.,.,.,/,/
CC(=O)Nc1cc(-c2ccc(N3CCN(C)CC3)cc2)cn2c(-c3cccc(C(C)=O)c3)cnc12,/,/,/,36.6,.,.,.
COc1ccc(C(C[N+](=O)[O-])c2c(C)cc3ccccn23)cc1 (stereo not given),.,.,.,.,.,/,/
Cc1nc2ccc(NS(=O)(=O)c3ccc(F)c(F)c3)cc2s1,.,.,.,54,.,.,.
O=S1(=O)NC(CC2=CCCCC2)C2CCCCC2O1 (stereo not given),.,.,.,.,.,/,/
NC(=S)Nc1cccc2cccnc12,.,.,.,.,.,/,/
